Compounds with a hit are over-represented: about 4.8% of the library has one in this group of screens.
UPR CHOP act: activators of apoptotic arm of unfolded protein response (CHOP). CHO-CHOP luciferase reporter, UPR activation, luminescence; percent of tunicamycin response over DMSO baseline. activation, % at 10 µM. 330,000 tested, 0.34% active. AID 449763;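 active means at 10 µM dose, activation of 40% or more, normalized to positive control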
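Test system: CHO-CHOP cells, stable luciferase reporter of PERK-eIF2a-CHOP signalling | Quantity: 500 CHO-CHOP cells per well | Buffer or medium: F12 plus 10% serum | Compound dosing: 10 µM single point, 0.5% DMSO | Schedule: 6 h compound treatment, 37 °C | Signal: Luciferase luminescence | Control set: Tunicamycin high control, DMSO low control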
SKKanGAS inh: blocks kanamycin growth of S. pyogenes SKKanGAS strain. BacTiter-Glo, 6 h. inhibition, % at 7.5 µM. 300,000 tested, 1.3% active. AID 1662;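 active means mean replicate score, as percent of positive control median, at least 50; inconclusive means mean below 50 but one replicate at or above 50; inactive means mean and every replicate below 50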;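 further: strain carries kanamycin resistance gene driven by streptokinase promoter and grows in 40 µg/ml kanamycin; loss of luminescence reflects streptokinase promoter inhibition or plain growth inhibition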
Mdm2-MdmX inh: inhibitors of human Mdm2/MdmX interaction | O15151+Q00987 | SaOS-2 split-luciferase Mdm2/MdmX complementation, luminescence | inhibition, % at 8 µM | 330,000 tested, 3% active;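 active means inhibition of at least 50% at 8 µM in the primary screen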
Target sequence (O15151 whole entry, looked up): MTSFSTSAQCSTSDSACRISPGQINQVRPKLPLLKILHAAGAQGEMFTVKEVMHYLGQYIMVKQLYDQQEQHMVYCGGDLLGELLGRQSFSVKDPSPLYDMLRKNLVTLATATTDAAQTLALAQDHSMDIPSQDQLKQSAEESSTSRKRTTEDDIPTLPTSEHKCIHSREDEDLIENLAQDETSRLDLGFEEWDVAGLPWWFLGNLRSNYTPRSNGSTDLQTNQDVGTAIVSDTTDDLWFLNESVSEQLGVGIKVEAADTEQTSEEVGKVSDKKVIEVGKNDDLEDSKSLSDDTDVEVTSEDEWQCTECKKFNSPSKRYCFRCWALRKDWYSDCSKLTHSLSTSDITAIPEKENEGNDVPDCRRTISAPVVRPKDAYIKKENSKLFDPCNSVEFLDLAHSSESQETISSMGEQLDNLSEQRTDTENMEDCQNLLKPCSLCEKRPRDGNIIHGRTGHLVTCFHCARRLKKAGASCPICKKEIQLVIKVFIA
Target sequence (Q00987 whole entry, looked up): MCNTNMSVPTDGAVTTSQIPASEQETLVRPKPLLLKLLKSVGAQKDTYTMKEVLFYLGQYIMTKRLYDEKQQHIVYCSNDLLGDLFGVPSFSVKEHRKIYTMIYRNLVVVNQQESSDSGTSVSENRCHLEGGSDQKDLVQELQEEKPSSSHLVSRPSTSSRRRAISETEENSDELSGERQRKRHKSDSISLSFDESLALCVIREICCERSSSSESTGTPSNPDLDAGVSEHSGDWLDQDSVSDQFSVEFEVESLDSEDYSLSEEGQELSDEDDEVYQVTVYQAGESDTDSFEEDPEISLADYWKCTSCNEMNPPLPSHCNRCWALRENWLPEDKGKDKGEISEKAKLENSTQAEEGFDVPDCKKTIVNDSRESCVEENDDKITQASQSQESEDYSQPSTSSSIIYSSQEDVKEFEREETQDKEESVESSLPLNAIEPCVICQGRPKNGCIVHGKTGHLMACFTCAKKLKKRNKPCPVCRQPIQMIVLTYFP
Beta cell apopt: beta cell apoptosis inhibition. INS-1E cytokine-induced death, ATP luminescence, 48 h; percent of positive-control rescue, neutral wells zero. protection from apoptosis, % (concentration not given with the values). 300,000 tested, 0.8% active. AID 435005;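 active means Every replicate reaches about 75%, or at least half do and their mean reaches it too, limit read from the data; inconclusive means At least half of replicates reach the limit but their mean does not; inactive means Under half of replicates reach the limit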;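 further: higher means more ATP so stronger rescue from cytokine killing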
CSC inhib: blocks cancer stem cells. cancer stem cell-like cells viability, luminescence. inhibition, % at 7.5 µM. 300,000 tested, 1.1% active. AID 2717; in the data active means inhibition above about 75%; inconclusive means no clear call, values can overlap the other calls; tested in HMLE shEcad cells
XBP1 UPR activ: adaptive UPR (XBP1) activation. CHO-XBP1 luciferase reporter, IRE1-XBP1 UPR activation, luminescence; percent of tunicamycin response, DMSO as zero. activation, % at 20 µM. 330,000 tested, 0.33% active;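 active means versus positive control, 20 µM dose yields 30% or more activation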
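Assay system: CHO-XBP1 luciferase reporter cells; Schedule: 6 h treatment, 37 °C; Detection: glow luminescence from Steady-Glo reagent; Benchmarks: high control tunicamycin 10 µg/mL final, low control DMSO vehicle only.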
Mdm2-MdmX conf: confirmation of human Mdm2/MdmX interaction inhibitors; Mdm2-MdmX binding, luminescent assay; 10,000 tested, 55% active; shares compounds with Mdm2-MdmX inh; inhibition, % at 8 µM; AID 489028; in the data active means inhibition above about 40%
FLuc counter: full-length luciferase inhibition in Mdm2/MdmX counter-screen. shares compounds with Mdm2-MdmX inh. SaOS-2 full-length luciferase counterscreen, luminescence. inhibition, % at 8 µM. 6,200 tested, 77% active. AID 504607;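 active means mean inhibition at 8 µM reaching about 37%, which flags the compound as non-specific, limit read from the data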;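 further: p53-null SaOS-2 cells with luciferase driven by a doxycycline-inducible promoter; compound on cells about two nights before reading with doxycycline added after day one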
Numbers stand for hits; 0 = inactive; ? = inconclusive; - = no result shown.

SMILES	UPR CHOP act	SKKanGAS inh	Mdm2-MdmX inh	Beta cell apopt	CSC inhib	XBP1 UPR activ	Mdm2-MdmX conf	FLuc counter
COc1ccc(C(=O)N(Cc2ccccc2)Cc2cc3cc4c(cc3[nH]c2=O)OCCO4)cc1	0	0	51	0	0	0	65	51
CCN1CCN(Cc2ccc(NC(=O)c3ccc(C)c(NC(=O)c4cccc(-c5cn[nH]c(=O)c5)c4)c3)cc2C(F)(F)F)CC1	0	0	84	0	0	0	46	0
O=C(NCc1cccc(C(F)(F)F)c1)C1CCC(=O)N(C2CCCCCC2)C1 (stereo not drawn)	0	0	0	0	0	0	-	-
CCOC(=O)c1c(NC(=O)COc2cccc3c2CCN(Cc2ccc(F)cc2)C3=O)sc2c1CCC2	0	0	0	-	0	0	-	-
CC1(C)Oc2ccc3ccc(=O)oc3c2/C(=C/Nc2ccc(O)cc2)C1=O	0	0	55	0	0	0	0	-
CCOC(=O)c1[nH]c(C)c(C(=O)OCc2ccccc2F)c1C	0	0	0	-	?	0	-	-
C[C@H]1CN([C@@H](C)CO)C(=O)Cc2cc(NC(=O)CCC(F)(F)F)ccc2O[C@H]1CN(C)S(=O)(=O)c1ccc(Cl)cc1	0	-	55	-	-	0	50	65
CCCOc1ccc(C(=O)Nc2nc(C)c(Cc3ccc4c(c3)OCO4)s2)cc1	0	0	0	0	0	0	-	-
CC(C)CNC(=O)[C@H]1N2C(=O)c3ccccc3C2SC1(C)C (stereo partly drawn)	0	0	0	0	0	0	-	-
CCOC(=O)Cn1c(S(=O)(=O)Cc2ccc(F)cc2)nc(-c2ccccc2)c1-c1ccccc1	0	0	79	0	0	0	56	63
CC[C@H](CO)Nc1nc(Nc2cccc(Cl)c2)c2ncn(C(C)C)c2n1	0	0	90.3	0	81.5	0	71.4	39.8
Cc1c(-c2ccc(Cl)cc2Cl)nc2ccccc2c1C(=O)NCCN1CCOCC1	0	0	0	0	0	0	-	-
COc1ccc(NC(=O)Cc2c(SC)c3ccccc3n2Cc2ccccc2)cc1	0	0	69	0	0	0	0	90
COC(=O)c1[nH]c2c(c1C)C(=O)CC(c1ccc(OC)c(OC)c1)C2 (stereo not drawn)	0	0	0	0	0	0	-	-
Cc1cccc(NC(=O)c2nc[nH]c2C(=O)N[C@H](C)c2ccccc2)c1	0	-	57	0	?	0	0	50
Cc1ccc(C)c(CN2CCC(CNC(=O)Nc3ccc(Br)cc3F)CC2)c1	0	0	56	0	0	0	44	69
O=C(CN1C(=O)NC2(CCCC2)C1=O)OCc1cccc(Br)c1	0	-	0	0	0	0	-	-
N#Cc1cc(Oc2cccc3cccnc23)c(-n2nnc3ccccc32)cc1C#N	0	0	62	0	0	0	0	-
COC(=O)c1ccccc1NC(=O)c1c(O)c2c([nH]c1=O)CCCC2	0	0	56.2	0	0	0	0	-
COc1cc2c(cc1OC)[C@@H](Cc1ccc(OCCC#N)cc1)N(C)CC2	0	0	0	0	0	0	-	-
COc1ccccc1OCC(=O)N/N=C/c1c(O)ccc2ccccc12	0	0	81.7	0	0	0	78.5	0
COC1(OC)C=CC(=O)C=C1NC(=O)c1ccccc1OC(C)=O	0	0	82.1	0	0	0	66.5	0
COc1cc(C(=O)Nc2ccccc2C(=O)Nc2ccccn2)cc(OC)c1OC	0	0	63	0	0	0	52	47
C#CC(=O)N(c1ccc(OC)c(OC)c1)C(C(=O)NC1CCCC1)c1cccs1 (stereo not drawn)	0	0	99	0	0	0	100	53
CC(C)C(=O)Nc1ccc(S(=O)(=O)N2CCC(c3nc4ccccc4[nH]3)CC2)cc1	0	0	0	0	0	0	-	-
SMILES	UPR CHOP act	SKKanGAS inh	Mdm2-MdmX inh	Beta cell apopt	CSC inhib	XBP1 UPR activ	Mdm2-MdmX conf	FLuc counter
Cc1ccc(S(=O)(=O)/N=C2\C=C(Nc3ccc(O)cc3)C(=O)c3ccccc32)cc1	0	-	95	120	133	0	89	0
Cc1ccc2sc(N(CCCN(C)C)C(=O)CN3C(=O)c4ccccc4C3=O)nc2c1C	0	0	0	0	0	0	-	-
CC1(C)CC(=O)c2sc(NC(=O)CCS(=O)(=O)c3ccccc3)nc2C1	0	0	71	0	0	0	0	-
Cc1oc(-c2ccccc2Cl)nc1CN1CCCC1c1ccc(F)cc1 (stereo not drawn)	0	0	0	0	0	0	-	-
COc1ccc([C@@H]2[C@@H]3C(=O)N(C(C)(C)C)C(=O)[C@@H]3[C@]3(CC(C)C)C(=O)N(c4ccc(C(F)(F)F)cc4)C(=O)N23)cc1	0	0	74.0	0	0	0	75.7	0
COc1ccc(C(=O)c2sc(NC(C)C)nc2N)cc1OC	0	-	0	0	0	0	-	-
O=C(C1=C[C@H](C2CCCCC2)C[C@H](OCc2ccc(CO)cc2)O1)N1CCN(Cc2ccc3c(c2)OCO3)CC1	0	0	52	-	0	0	0	-
Cc1ccc(C)c(NC(=O)C2CCCN(S(=O)(=O)c3ccc4[nH]c(=O)ccc4c3)C2)c1 (stereo not drawn)	0	0	0	0	0	0	-	-
O=C1CCC(/C=C/c2ccccc2)=NN1Cc1ccccc1Cl	0	0	0	0	0	0	-	-
Cc1ccc(Sc2ncccc2C(=O)N(C)Cc2cccs2)c(C)c1	0	0	0	0	0	0	-	-
Cc1ccc(Cc2nnc3n(-c4ccccc4)nc(C(=O)c4ccccc4)n3c2=O)cc1	0	0	53.0	-	0	0	57.9	53.4
CCOC(=O)C(C)Oc1cccc2c(=O)n(CC(=O)NCc3ccco3)ccc12 (stereo not drawn)	0	0	51.3	0	0	0	58.1	62.8
Cc1nc(Cl)c(C(=O)NC(=O)Nc2cccc(C(F)(F)F)c2)c(C)c1[N+](=O)[O-]	0	0	57	0	-	0	0	-
CCN(CC)CCN(C(=O)c1cc2ccccc2cc1OC)c1nc2ccc(OC)cc2s1	0	0	51	0	0	0	0	-
COCCn1c(SCC(=O)NCC2CCCO2)nc2c([nH]c3ccccc32)c1=O (stereo not drawn)	0	0	0	0	0	0	-	-
O=C(Nc1nc2c(s1)CCCC2)c1cccs1	0	-	0	0	0	0	-	-
CCN1CCN(Cc2ccc(NC(=O)c3ccc(C)c(NC(=O)c4ccno4)c3)cc2C(F)(F)F)CC1	0	0	63	0	0	0	43	57
COC(=O)C1=C(C)N(Cc2ccccc2)C(=NCC2CC2)N[C@H]1c1ccccc1	0	-	0	0	0	0	-	-
CN1CCC(NCCC(c2ccc(F)cc2)c2ccc(Cl)cc2)CC1 (stereo not drawn)	0	0	100.3	0	0	0	97.8	58.8
Cc1cc(O)ccc1Nc1nc(-c2cccs2)cs1	0	0	0	0	0	0	-	-
COC(=O)c1cc(S(=O)(=O)NCC2CCN(Cc3cccc(Cl)c3)CC2)c[nH]1	0	0	0	0	0	0	-	-
